According to ChEMBL document CHEMBL4190221, “Inhibition of Proliferation of Vascular Smooth Muscle Cells by Cucurbitanes from Momordica charantia” (J Nat Prod, 2017):
The source made the active and inactive calls. No cut-off for these calls is given here.

Legend:
[1] = system: VSMC; assay: Cytotoxicity against Sprague-Dawley rat VSMC assessed as decrease in cell viability at 5 to 10 uM after 24 hrs by MTT assay; assay type: cell-based
Method in brief: (§1)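 Primary aortic smooth muscle cells from Sprague-Dawley rats, passages 7–10, grown in DMEM/10% FBS at 37 °C and seeded at 3.0 × 10^4 cells/mL. Cells were serum-starved 24 h, then exposed to compound for 24 h alongside a 0.1% DMSO control and a digitonin 100 μg/mL cytotoxicity control. MTT 5 mg/mL was added for 2 h, formazan taken up in DMSO, and OD read at 565 nm. Four independent experiments, each in triplicate.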

[2] = system: VSMC; assay: Inhibition of PDGF-induced Sprague-Dawley rat VSMC proliferation at 5 to 10 uM pretreated for 2 hrs followed by PDGF stimulation measured after 24 hrs by MTT assay; assay type: functional, cell-based
Method in brief: (§2)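 Rat aortic VSMCs (Sprague-Dawley, passages 7–10) were seeded at 3.0 × 10^4 cells/mL, grown 24 h in DMEM/10% FBS, then serum-starved 24 h. Compound was added 2 h before PDGF 25 ng/mL, followed by 24 h more incubation. Paclitaxel 1 μM served as positive control. MTT read-out at 565 nm. Four independent experiments in triplicate, compared against PDGF-stimulated cells.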

[3] = system: VSMC; assay: Inhibition of PDGF-induced Sprague-Dawley rat VSMC proliferation at 10 uM pretreated for 2 hrs followed by PDGF stimulation measured after 24 hrs by MTT assay relative to control; assay type: functional; method in brief: as §2
[4] = system: VSMC; assay: Cytotoxicity against Sprague-Dawley rat VSMC assessed as decrease in cell viability at 0.5 to 1 uM after 24 hrs by MTT assay; assay type: cell-based; method in brief: as §1
[5] = system: VSMC; assay: Cytotoxicity against Sprague-Dawley rat VSMC assessed as decrease in cell viability at >5 uM after 24 hrs by MTT assay; assay type: cell-based; method in brief: as §1

Compound	Activity [1]	inhibition [2]	inhibition at 10 µM [3]	Activity [4]	Activity [5]
C[C@H](C/C=C/C(C)(C)O)[C@H]1CC[C@@]2(C)[C@@H]3[C@@H](O)C=C4[C@@H](CC[C@H](OC(=O)CC(=O)O)C4(C)C)[C@]3(C=O)CC[C@]12C	Non-Toxic	Active	–	–	–
C[C@H](C/C=C/C(C)(C)O)[C@H]1CC[C@@]2(C)[C@@H]3C=C[C@@]45OC(=O)[C@]3(CC[C@]12C)[C@@H]4CC[C@H](O[C@@H]1O[C@H](CO)[C@@H](O)[C@@H](O)[C@H]1O)C5(C)C	Non-Toxic	Active	–	–	–
CO[C@H]1O[C@]23C=C[C@@H]4[C@@]1(CC[C@]1(C)[C@@H]([C@H](C)C/C=C/C(C)(C)OC)CC[C@@]41C)[C@@H]2CC[C@H](OC(=O)CC(=O)O)C3(C)C	Non-Toxic	–	72.4%	–	–
CO[C@H](C=C(C)C)C[C@@H](C)[C@H]1CC[C@@]2(C)[C@@H]3[C@@H](OC)C=C4[C@@H](CC[C@H](OC(=O)CC(=O)O)C4(C)C)[C@]3(C=O)CC[C@]12C	Non-Toxic	–	67.9%	–	–
COC(C)(C)/C=C/C[C@@H](C)[C@H]1CC[C@@]2(C)[C@@H]3C=C[C@@]45OC(=O)[C@]3(CC[C@]12C)[C@@H]4CC[C@H](OC(=O)CC(=O)O)C5(C)C	–	–	–	Non-Toxic	Toxic
CO[C@H]1O[C@]23C=C[C@@H]4[C@@]1(CC[C@]1(C)[C@@H]([C@H](C)C/C=C/C(C)(C)OC)CC[C@@]41C)[C@@H]2CC[C@H](OC(=O)C(=O)O)C3(C)C	Non-Toxic	–	–	–	–
COC(C)(C)/C=C/C[C@@H](C)[C@H]1CC[C@@]2(C)[C@@H]3[C@@H](O)C=C4[C@@H](CC[C@H](OC(=O)CC(=O)O)C4(C)C)[C@]3(C=O)CC[C@]12C	Non-Toxic	Active	–	–	–
